# In ChEMBL document CHEMBL1811814, “Synthesis and evaluation of indole, pyrazole, chromone and pyrimidine based conjugates for tumor growth inhibitory activities--development of highly efficacious cytotoxic agents” (Eur J Med Chem, 2010):
# Assays:
# Format in all cases: functional
# Parameters in all cases: scale not given: the % may be the effect or the level left
# CCRF-CEM = assay: Growth inhibition of human CCRF-CEM cells assessed tumor cell growth at 10^-5 M
# In short: (§1)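 NCI 60-human-tumor-cell-line panel screen. Each compound was tested at a single concentration of 10^-5 M, and percent growth of tumor cells was recorded for each cell line. Growth inhibition was expressed from these percent-growth values.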
# HL-60(TB) = assay: Growth inhibition of human HL-60(TB) cells assessed tumor cell growth at 10^-5 M
# In short: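 HL-60(TB), part of the 60-line panel, tested at a single concentration of 10^-5 M. The read-out is percent tumor cell growth relative to untreated growth.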
# K562 = assay: Growth inhibition of human K562 cells assessed tumor cell growth at 10^-5 M; in short: as §1
# MOLT-4 = assay: Growth inhibition of human MOLT4 cells assessed tumor cell growth at 10^-5 M; in short: as §1
# [1] = Growth inhibition of human […] cells assessed tumor cell growth at 10^-5 M; in short: as §1
# SR = assay: Growth inhibition of human SR cells assessed tumor cell growth at 10^-5 M
# In short: (§2)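 Single-dose screen at 10^-5 M across the 60 human tumor cell line panel, run to NCI standards. The value is the percent growth of each cell line in the presence of compound. Compounds active at this dose moved on to five-concentration testing (10^-4 to 10^-8 M).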
# A549 = assay: Growth inhibition of human A549 cells assessed tumor cell growth at 10^-5 M; in short: as §1
# EKVX = assay: Growth inhibition of human EKVX cells assessed tumor cell growth at 10^-5 M; in short: as §1
# HOP-62 = assay: Growth inhibition of human HOP62 cells assessed tumor cell growth at 10^-5 M; in short: as §1
# HOP-92 = assay: Growth inhibition of human HOP92 cells assessed tumor cell growth at 10^-5 M; in short: as §1
# NCI-H226 = assay: Growth inhibition of human NCI-H226 cells assessed tumor cell growth at 10^-5 M; in short: as §1
# NCI-H23 = assay: Growth inhibition of human NCI-H23 cells assessed tumor cell growth at 10^-5 M; in short: as §1
# NCI-H322M = assay: Growth inhibition of human NCI-H322M cells assessed tumor cell growth at 10^-5 M; in short: as §1
# NCI-H460 = assay: Growth inhibition of human NCI-H460 cells assessed tumor cell growth at 10^-5 M; in short: as §1
# NCI-H522 = assay: Growth inhibition of human NCI-H522 cells assessed tumor cell growth at 10^-5 M; in short: as §1
# COLO 205 = assay: Growth inhibition of human COLO205 cells assessed tumor cell growth at 10^-5 M; in short: as §1
# HCC 2998 = assay: Growth inhibition of human HCC2998 cells assessed tumor cell growth at 10^-5 M; in short: as §1
# HCT-116 = assay: Growth inhibition of human HCT116 cells assessed tumor cell growth at 10^-5 M; in short: as §1
# HCT-15 = assay: Growth inhibition of human HCT15 cells assessed tumor cell growth at 10^-5 M; in short: as §1
# HT-29 = assay: Growth inhibition of human HT-29 cells assessed tumor cell growth at 10^-5 M; in short: as §1
# KM12 = assay: Growth inhibition of human KM12 cells assessed tumor cell growth at 10^-5 M; in short: as §1
# SW-620 = assay: Growth inhibition of human SW620 cells assessed tumor cell growth at 10^-5 M; in short: as §2
# SF-268 = assay: Growth inhibition of human SF268 cells assessed tumor cell growth at 10^-5 M; in short: as §1
# SF-295 = assay: Growth inhibition of human SF295 cells assessed tumor cell growth at 10^-5 M; in short: as §1
# SF-539 = assay: Growth inhibition of human SF539 cells assessed tumor cell growth at 10^-5 M; in short: as §1
# SNB-19 = assay: Growth inhibition of human SNB19 cells assessed tumor cell growth at 10^-5 M; in short: as §2
# SNB-75 = assay: Growth inhibition of human SNB75 cells assessed tumor cell growth at 10^-5 M; in short: as §2
# U-251 = assay: Growth inhibition of human U251 cells assessed tumor cell growth at 10^-5 M; in short: as §2
# LOX IMVI = assay: Growth inhibition of human LOXIMVI cells assessed tumor cell growth at 10^-5 M; in short: as §1
# Malme-3M = assay: Growth inhibition of human MALME-3M cells assessed tumor cell growth at 10^-5 M; in short: as §1
# M14 = assay: Growth inhibition of human M14 cells assessed tumor cell growth at 10^-5 M; in short: as §1
# MDA-MB-435 = assay: Growth inhibition of human MDA-MB-435 cells assessed tumor cell growth at 10^-5 M; in short: as §1
# SK-MEL-2 = assay: Growth inhibition of human SK-MEL-2 cells assessed tumor cell growth at 10^-5 M; in short: as §1
# SK-MEL-28 = assay: Growth inhibition of human SK-MEL-28 cells assessed tumor cell growth at 10^-5 M; in short: as §1
# SK-MEL-5 = assay: Growth inhibition of human SK-MEL-5 cells assessed tumor cell growth at 10^-5 M; in short: as §1
# UACC-257 = assay: Growth inhibition of human UACC257 cells assessed tumor cell growth at 10^-5 M; in short: as §2
# UACC-62 = assay: Growth inhibition of human UACC62 cells assessed tumor cell growth at 10^-5 M; in short: as §2
# IGROV-1 = assay: Growth inhibition of human IGROV1 cells assessed tumor cell growth at 10^-5 M; in short: as §1
# OVCAR-3 = assay: Growth inhibition of human OVCAR3 cells assessed tumor cell growth at 10^-5 M; in short: as §1
# OVCAR-4 = assay: Growth inhibition of human OVCAR4 cells assessed tumor cell growth at 10^-5 M; in short: as §1
# OVCAR-5 = assay: Growth inhibition of human OVCAR5 cells assessed tumor cell growth at 10^-5 M; in short: as §1
# OVCAR-8 = assay: Growth inhibition of human OVCAR8 cells assessed tumor cell growth at 10^-5 M; in short: as §1
# NCI/ADR-RES = assay: Growth inhibition of human NCI/ADR-RES cells assessed tumor cell growth at 10^-5 M; in short: as §1
# SK-OV-3 = assay: Growth inhibition of human SKOV3 cells assessed tumor cell growth at 10^-5 M; in short: as §1
# 786-0 = assay: Growth inhibition of human 786-0 cells assessed tumor cell growth at 10^-5 M; in short: as §1
# A498 = assay: Growth inhibition of human A498 cells assessed tumor cell growth at 10^-5 M; in short: as §1
# ACHN = assay: Growth inhibition of human ACHN cells assessed tumor cell growth at 10^-5 M; in short: as §1
# CAKI-1 = assay: Growth inhibition of human Caki1 cells assessed tumor cell growth at 10^-5 M; in short: as §1
# RXF 393 = assay: Growth inhibition of human RXF393 cells assessed tumor cell growth at 10^-5 M; in short: as §1
# SN12C = assay: Growth inhibition of human SN12C cells assessed tumor cell growth at 10^-5 M; in short: as §1
# TK-10 = assay: Growth inhibition of human TK10 cells assessed tumor cell growth at 10^-5 M; in short: as §2
# UO-31 = assay: Growth inhibition of human UO31 cells assessed tumor cell growth at 10^-5 M; in short: as §2
# PC-3 = assay: Growth inhibition of human PC3 cells assessed tumor cell growth at 10^-5 M; in short: as §1
# DU-145 = assay: Growth inhibition of human DU145 cells assessed tumor cell growth at 10^-5 M; in short: as §1
# MCF7 = assay: Growth inhibition of human MCF7 cells assessed tumor cell growth at 10^-5 M; in short: as §1
# MDA-MB-231 = assay: Growth inhibition of human MDA-MB-231 cells assessed tumor cell growth at 10^-5 M; in short: as §1
# [2] = Growth inhibition of human Hs 578T cells assessed tumor cell growth at 10^-5 M; in short: as §1
# BT-549 = assay: Growth inhibition of human BT549 cells assessed tumor cell growth at 10^-5 M; in short: as §1
# T47D = assay: Growth inhibition of human T47D cells assessed tumor cell growth at 10^-5 M; in short: as §2
# MDA-MB-468 = assay: Growth inhibition of human MDA-MB-468 cells assessed tumor cell growth at 10^-5 M; in short: as §1
structure (smiles),measurement,setting,value
CC1=NN(c2cccc(Cl)c2)C(=O)/C1=C\c1cn(Cc2ccccc2)c2ccccc12,Activity,CCRF-CEM,109.04%
same,Activity,HL-60(TB),99.67%
same,Activity,K562,93.59%
same,Activity,MOLT-4,89.6%
same,Activity,[1],88.18%
same,Activity,SR,86.52%
same,Activity,A549,90.89%
same,Activity,EKVX,82.36%
same,Activity,HOP-62,81.96%
same,Activity,HOP-92,94.45%
same,Activity,NCI-H226,16.9%
same,Activity,NCI-H23,88.9%
same,Activity,NCI-H322M,105.8%
same,Activity,NCI-H460,55.83%
same,Activity,NCI-H522,86.7%
same,Activity,COLO 205,96.36%
same,Activity,HCC 2998,109.37%
same,Activity,HCT-116,81.87%
same,Activity,HCT-15,97.68%
same,Activity,HT-29,93.03%
same,Activity,KM12,93.39%
same,Activity,SW-620,93.2%
same,Activity,SF-268,95.57%
same,Activity,SF-295,74.11%
same,Activity,SF-539,96.45%
same,Activity,SNB-19,93.46%
same,Activity,SNB-75,80.99%
same,Activity,U-251,89.34%
same,Activity,LOX IMVI,87%
same,Activity,Malme-3M,92.02%
same,Activity,M14,93.78%
same,Activity,MDA-MB-435,106.21%
same,Activity,SK-MEL-2,90.21%
same,Activity,SK-MEL-28,98.38%
same,Activity,SK-MEL-5,90.4%
same,Activity,UACC-257,93.1%
same,Activity,UACC-62,78.13%
same,Activity,IGROV-1,85.79%
same,Activity,OVCAR-3,95.7%
same,Activity,OVCAR-4,88.56%
same,Activity,OVCAR-5,43.95%
same,Activity,OVCAR-8,97.42%
same,Activity,NCI/ADR-RES,100.71%
same,Activity,SK-OV-3,71.03%
same,Activity,786-0,100.84%
same,Activity,A498,89.58%
same,Activity,ACHN,84.07%
same,Activity,CAKI-1,89.4%
same,Activity,RXF 393,92.68%
same,Activity,SN12C,101.76%
same,Activity,TK-10,154.6%
same,Activity,UO-31,71.93%
same,Activity,PC-3,84.66%
same,Activity,DU-145,103.96%
same,Activity,MCF7,72.9%
same,Activity,MDA-MB-231,89.94%
same,Activity,[2],90.49%
same,Activity,BT-549,107.13%
same,Activity,T47D,67.17%
same,Activity,MDA-MB-468,76.71%
